According to PubChem BioAssay:
Active and inactive are the calls of the source.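 Rule for the calls, unless noted: active = fluorescence slope after compound addition differing from the mean of all tested samples at 99.7% confidence, mostly higher but some lower; inactive = the rest.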

Columns and labels:
[1] = inhibitors of TNFa-induced NFkB p65 translocation, primary screen, imaging, HUVEC, MLSMR starter and 10KST1 sets (AID 438;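 active = inhibition above 20% together with a positive visual image hit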;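 note: compound added about 3h40 before a 20 min TNFalpha stimulation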;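 for inhibition: signal is the nuclear over cytoplasmic p65 intensity ratio per well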); settings: HUVEC TNFa-induced p65 nuclear translocation; cell count: measured here: nuclei count (cytotoxicity indicator), at 2.08 µM; inhibition: at 2 µM, stronger effect = higher value, 0% TNFa-plus-vehicle, 100% no-TNFa wells
[2] = reduction of polyQ htt aggregates in cells – imaging, exon1htt(103Q)mCFP cells, high-content imaging, primary screen (AID 483;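 active = visual image review flags a hit and inhibition of aggregation exceeds 20%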;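 note: compound exposure lasted 3 days before fixation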;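 for nuclei count: percent of the per-plate median nuclei count of sample wells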); settings: exon1htt(103Q)mCFP cell line, aggregate imaging, at 2 µM; inhibition of aggregation: stronger effect = higher value; nuclei count: measured here: cell count, toxicity
[3] = endothelial E-selectin expression blockers – imaging, HUVEC, immunofluorescence, MLSMR starter and 10KST1 sets, primary screen (AID 487;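 active = visually confirmed hit in the image check and inhibition above 20%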;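 for inhibition: signal is fraction of cell area covered by stained E-selectin grains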;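 for nuclei count: 100% = median nuclei count of all wells on the same plate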); settings: HUVEC TNFalpha-induced E-selectin immunofluorescence imaging, at 2 µM; inhibition: stronger effect = higher value; nuclei count: measured here: cell number, toxicity
[4] = molecular target: Voltage-gated potassium channel subunit beta-2 (Rattus norvegicus) (UniProt P62483); assay: inhibitors of rat Kvbeta2 reductase activity – biochemical, NADPH fluorescence, primary screen (AID 622;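 active = fluorescence slope higher than the sample average by over 3 SD, cut at about -0.22 in these data, passing the limit was not always enough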;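 note: slope of raw intensity against log time taken from 70 to 1610 s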); settings: recombinant KvBeta, 4-cyanobenzaldehyde reduction, at 10 µM, stronger effect = higher value
Chain of Voltage-gated potassium channel subunit beta-2 (Rattus norvegicus) (P62483 whole entry, looked up): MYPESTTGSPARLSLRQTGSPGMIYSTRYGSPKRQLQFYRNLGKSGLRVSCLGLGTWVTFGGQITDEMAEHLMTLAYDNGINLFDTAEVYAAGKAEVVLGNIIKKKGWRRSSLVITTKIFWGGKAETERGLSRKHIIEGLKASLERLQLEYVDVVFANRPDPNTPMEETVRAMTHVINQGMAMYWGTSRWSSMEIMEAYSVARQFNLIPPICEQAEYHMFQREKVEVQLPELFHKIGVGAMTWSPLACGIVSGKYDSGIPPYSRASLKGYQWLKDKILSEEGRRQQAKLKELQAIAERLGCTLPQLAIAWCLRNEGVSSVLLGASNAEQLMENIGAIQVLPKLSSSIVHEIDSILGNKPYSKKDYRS

[5] = molecular target: Voltage-gated potassium channel subunit beta-2 (Rattus norvegicus) (UniProt P62483); assay: enhancers of rat Kvbeta2 NADPH turnover – biochemical, NADPH fluorescence, primary screen (AID 623;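 active = NADPH fluorescence slope more negative than the mean of all samples by about 3 SD, 99.7% confidence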;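 note: fluorescence intensity change per second fitted from 20 to 320 s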); settings: Recombinant KvBeta, NADPH fluorescence decrease slope, 10 min; at 10 µM; stronger effect = lower value
[6] = molecular target: Muscarinic acetylcholine receptor M4 (Homo sapiens) (UniProt P08173); assay: M4-linked GIRK flux change, two-sided – cell-based, HEK293 M4/GIRK, thallium flux, BTC-AM, M4 allosteric agonist project, primary screen (AID 625); settings: at 10 µM, actives lie on both sides;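 note: thallium influx through GIRK channels coupled to M4 in HEK293 cells with BTC-AM dye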
Chain of Muscarinic acetylcholine receptor M4 (Homo sapiens) (P08173 whole entry, looked up): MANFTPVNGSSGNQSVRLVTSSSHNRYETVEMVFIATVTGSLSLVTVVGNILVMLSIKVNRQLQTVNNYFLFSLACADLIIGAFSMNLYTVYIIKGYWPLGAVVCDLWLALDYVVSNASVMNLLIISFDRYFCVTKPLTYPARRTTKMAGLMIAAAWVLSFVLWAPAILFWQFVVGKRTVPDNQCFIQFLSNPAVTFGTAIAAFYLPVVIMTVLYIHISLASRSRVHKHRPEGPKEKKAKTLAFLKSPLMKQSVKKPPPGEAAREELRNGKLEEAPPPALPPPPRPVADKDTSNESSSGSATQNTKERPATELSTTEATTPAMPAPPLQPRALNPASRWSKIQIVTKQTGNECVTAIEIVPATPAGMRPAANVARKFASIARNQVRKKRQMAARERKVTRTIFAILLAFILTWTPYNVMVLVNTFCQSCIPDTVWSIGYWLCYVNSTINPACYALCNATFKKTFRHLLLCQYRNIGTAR
How it was run: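 assay system = HEK293 cells with M4 receptor and GIRK channels | medium = pH 7.3 thallium assay buffer | doses = 10 µM final, single point | timing = cells overnight at 37 °C, BTC-AM loading 1 h, reads 2 min total | signal = BTC-AM fluorescence, 1 Hz kinetic reads | read-out = post-addition slope, 15–24 s, of baseline-normalized fluorescence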

[7] = blockers of RIG-like receptor reporter activation – cell-based, Sendai virus stimulus, luciferase, 10K MLSCN set, TLR/RLR signaling modifier project, primary screen (AID 602276;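 active = inhibition at or above 50% at 10 µM; inactive = inhibition below 50%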;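 note: firefly luciferase from ISG56 promoter only with Renilla not read in this screen; 0% = Sendai virus plus DMSO and 100% = medium plus DMSO without virus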); settings: HEK293 RL24 IRF3 luciferase reporter, at 10 µM, stronger effect = higher value
[8] = TLR3 IRF3 reporter activation blockers – cell-based, poly I:C stimulus, luciferase, 10K MLSCN set, primary screen (AID 602277;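 active = inhibition of the reporter signal at or above 50%; inactive = inhibition below 50%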); settings: HEK293-TLR3 RL24 IRF3 luciferase reporter, at 10 µM, stronger effect = higher value

Structure (SMILES)	cell count [1]	inhibition [1]	inhibition of aggregation [2]	nuclei count [2] [%]	inhibition [3]	nuclei count [3] [%]	fluorescence slope [4]	NADPH fluorescence slope [5]	fluorescence slope [6]	inhibition [7]	inhibition [8]
COc1ccccc1-n1cnc(N)c1C(C)=O	675	-9.1% (inactive)	-12.9% (inactive)	105	-12.3% (inactive)	110	-0.586 (inactive)	-5.1e-05 (inactive)	0.00353 (inactive)	6.44% (inactive)	5.79% (inactive)
CCOC(=O)N1CCC(NC(=O)c2ccc3c(c2)N(C)CCS3)CC1	368	-0.7% (inactive)	17.8% (inactive)	113	-131% (inactive)	126	-0.0303 (active)	1.7e-06 (inactive)	0.00744 (inactive)	13% (inactive)	21.9% (inactive)
CN(C)CCCNC(=O)CCC1CCCCC1	333	-12.5% (inactive)	-4% (inactive)	103	-132% (inactive)	110	-0.277 (inactive)	-3.7e-05 (inactive)	0.00526 (inactive)	12% (inactive)	21.1% (inactive)
CCOC(=O)C1C(=O)OC(C)(C)C1C(C)C(=O)c1ccc(OC)cc1 (stereo not drawn)	605	-6.4% (inactive)	-4.2% (inactive)	42.1	3.9% (inactive)	92.7	-0.47 (inactive)	3.2e-06 (inactive)	0.00448 (inactive)	21.2% (inactive)	23.4% (inactive)
CC(=O)OCC(=O)c1ccc2ccn(C(C)=O)c2c1	544	1.6% (inactive)	-17.9% (inactive)	102	-19.1% (inactive)	95.5	-0.258 (inactive)	-1.1e-05 (inactive)	0.00624 (inactive)	4.56% (inactive)	-8.58% (inactive)
CC(O)c1nc2ccccc2n1C1CCCCC1 (stereo not drawn)	631	-19.6% (inactive)	-4.7% (inactive)	99.7	-16.4% (inactive)	111	-0.585 (inactive)	4.8e-06 (inactive)	0.00511 (inactive)	20.2% (inactive)	24.7% (inactive)
CCN(CC)c1ccc(NC(=O)c2cncc(Br)c2)cc1	218	0.6% (inactive)	28% (inactive)	86.8	-31.6% (inactive)	104	-0.59 (inactive)	-6e-05 (inactive)	0.00416 (inactive)	-32.8% (inactive)	-129% (inactive)
CCCN1CCN(C(=O)c2cn(CC(C)C)c(=O)c3cc(OC)c(OC)cc23)CC1	566	-25.1% (inactive)	-3.2% (inactive)	113	-9.9% (inactive)	105	-0.441 (inactive)	-4.3e-05 (inactive)	0.00598 (inactive)	15.6% (inactive)	20.6% (inactive)
COc1cccc(NS(=O)(=O)c2cc(C)sc2C)c1	311	-5.7% (inactive)	3.3% (inactive)	93	-57% (inactive)	113	-0.467 (inactive)	-1.8e-05 (inactive)	0.00503 (inactive)	3.14% (inactive)	24.9% (inactive)
COc1cc(NC(=O)C2CC(c3cccc(OC)c3OC)=NO2)cc(OC)c1OC (stereo not drawn)	711	-12.2% (inactive)	-18.4% (inactive)	76.9	-176% (inactive)	104	-0.573 (inactive)	2.2e-05 (inactive)	0.0048 (inactive)	17.4% (inactive)	-1.09% (inactive)
O=C(O)CCNc1ccc2c(c1)OCCO2	510	-26.5% (inactive)	10% (inactive)	118	-25.3% (inactive)	116	-0.348 (inactive)	-3.8e-05 (inactive)	0.00514 (inactive)	4.8% (inactive)	5.31% (inactive)
CCOC(=O)N1CCC2(CC1)CC(=O)c1c(ccc3oc(C(=O)O)c(C)c13)O2	313	-4.1% (inactive)	-17.7% (inactive)	99	-83.8% (inactive)	105	-0.413 (inactive)	-1.7e-05 (inactive)	0.00564 (inactive)	0.598% (inactive)	11.3% (inactive)
CN=C(C)C1=C(O)C(C(=O)OC)C(C)(C)CC1=O (stereo not drawn)	506	5% (inactive)	-7.4% (inactive)	108	-187% (inactive)	122	-0.54 (inactive)	-0.00011 (inactive)	0.00531 (inactive)	16.6% (inactive)	16.6% (inactive)
COc1cc2c(cc1OC)-c1cc(OCc3cccnc3)nc(=O)n1CC2	753	-8.4% (inactive)	-4.9% (inactive)	96.1	-49% (inactive)	116	-0.0427 (active)	-1.1e-05 (inactive)	0.00535 (inactive)	31.6% (inactive)	28.8% (inactive)
CCOc1ccc2[nH]c(=O)c(CN(CCOC)C(=O)N3CCOCC3)cc2c1	373	2.4% (inactive)	-4% (inactive)	90.4	-3.2% (inactive)	99.9	-0.395 (inactive)	3.3e-05 (inactive)	0.0064 (inactive)	3.22% (inactive)	12.3% (inactive)
Nc1cc(-c2ccccc2)ccc1O	329	6.3% (inactive)	33.9% (active)	88.4	-40.6% (inactive)	103	-0.314 (inactive)	-1.6e-05 (inactive)	0.00771 (inactive)	-0.254% (inactive)	1.06% (inactive)
COC(=O)c1cccc(NC(=O)C2COc3ccccc3O2)c1C (stereo not drawn)	349	-3.3% (inactive)	13.6% (inactive)	102	-10.1% (inactive)	96.5	-0.508 (inactive)	-1.7e-05 (inactive)	0.0049 (inactive)	-2.98% (inactive)	-15.7% (inactive)
CCC(=O)Nc1cccc(Br)c1	323	2.9% (inactive)	17.6% (inactive)	99.7	-38.1% (inactive)	123	-0.541 (inactive)	-6e-05 (inactive)	0.0051 (inactive)	-18.4% (inactive)	-1.97% (inactive)
NC1=NC(c2ccc(Cl)cc2)n2c(nc3ccccc32)N1 (stereo not drawn)	780	3.5% (inactive)	-8.4% (inactive)	125	-15.2% (inactive)	113	-0.584 (inactive)	1.3e-05 (inactive)	0.00539 (inactive)	16.5% (inactive)	18.6% (inactive)
CCOc1cc(N2CCOCC2)c(OCC)cc1NC(=O)CSc1cccc[n+]1[O-]	506	10.6% (inactive)	2.4% (inactive)	109	-56.8% (inactive)	115	-0.506 (inactive)	-0.000267 (inactive)	0.00543 (inactive)	15.1% (inactive)	18.2% (inactive)
O=C(OCC(=O)N1CCCC1)c1cncc(Br)c1	682	16.5% (inactive)	23.5% (inactive)	83	35.3% (inactive)	102	-0.207 (inactive)	-2.4e-05 (inactive)	0.00528 (inactive)	11.4% (inactive)	0.097% (inactive)
Cc1ccc(OCC(O)Cn2c(=N)n(CCN3CCCCC3)c3ccccc32)cc1 (stereo not drawn)	277	4.5% (inactive)	2.3% (inactive)	63.4	-6.5% (inactive)	96.8	-0.381 (inactive)	-4.1e-05 (inactive)	0.00474 (inactive)	-33.6% (inactive)	62.2% (active)
Cc1cccc(Cn2c(=O)n(Cc3ccco3)c(=O)c3ccccc32)c1	659	0.5% (inactive)	-10.9% (inactive)	122	-39% (inactive)	113	-0.608 (inactive)	-3.9e-05 (inactive)	0.00404 (inactive)	0.06% (inactive)	-5.18% (inactive)
COc1cc(-c2nc(S(=O)(=O)c3ccccc3)c(N3CCOCC3)o2)cc(OC)c1OC	439	6% (inactive)	-5.3% (inactive)	108	-286% (inactive)	126	-0.471 (inactive)	-0.000303 (inactive)	0.0029 (inactive)	14.4% (inactive)	15.3% (inactive)
CCOC(=O)CS(=O)(=O)c1nc(-c2ccccc2)cc(C(F)(F)F)n1	380	2.8% (inactive)	-12.2% (inactive)	102	-15.5% (inactive)	116	-0.462 (inactive)	-1.5e-05 (inactive)	0.00498 (inactive)	20.1% (inactive)	32.7% (inactive)
CC(C)(C)n1ncc2c(=O)n(CC(=O)c3ccccc3)cnc21	473	-1% (inactive)	-4.1% (inactive)	126	22.9% (inactive)	105	-0.534 (inactive)	-2.2e-05 (inactive)	0.00534 (inactive)	-21.3% (inactive)	-59.6% (inactive)
Cc1cc(C)n2nc(C(=O)NCc3ccco3)nc2n1	389	1.4% (inactive)	6.6% (inactive)	103	-3.3% (inactive)	109	-0.582 (inactive)	-4.1e-05 (inactive)	0.00618 (inactive)	10.5% (inactive)	10.8% (inactive)
CCOC(=O)C1CCN(C(=O)C2CCN(S(=O)(=O)c3cc(Cl)ccc3Cl)CC2)CC1	738	-4.9% (inactive)	14.8% (inactive)	91.3	4.5% (inactive)	96.7	-0.542 (inactive)	2.5e-05 (inactive)	0.00485 (inactive)	16% (inactive)	9.65% (inactive)
